Results taken from ChEMBL document CHEMBL1157567, “Design, synthesis, and evaluation of 2-methyl- and 2-amino-N-aryl-4,5-dihydrothiazolo[4,5-h]quinazolin-8-amines as ring-constrained 2-anilino-4-(thiazol-5-yl)pyrimidine cyclin-dependent kinase inhibitors” (J Med Chem, 2010).
Active and inactive are the calls of the source. No cut-off for these calls is given here.

Assays:
[1] = biological target: Cyclin-dependent kinase 1/cyclin B1 (Homo sapiens, UniProt P06493); assay: inhibition of CDK1/Cyclin B; assay type: protein-complex assay
Method in brief: (§1)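 Kinase activity measured over 10-point dose-response curves to give IC50; apparent Ki derived from IC50 using the ATP Km of each kinase.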

[2] = biological target: Cyclin-dependent kinase 2/cyclin E1 (Homo sapiens, UniProt P24941); assay: inhibition of CDK2/Cyclin E; assay type: protein-complex assay; method in brief: as §1
[3] = biological target: Cyclin-dependent kinase 4/cyclin D1 (Homo sapiens, UniProt P11802); assay: inhibition of CDK4/Cyclin D1; assay type: protein-complex assay; method in brief: as §1
[4] = biological target: Cyclin-dependent kinase 7/ cyclin H (Homo sapiens, UniProt P50613); assay: inhibition of CDK7/Cyclin H/MAT1; assay type: protein-complex assay; method in brief: as §1
CDK9/cyclin T1 = CDK9/cyclin T1 (Homo sapiens, UniProt P50750); assay: inhibition of CDK9/CyclinT1; assay type: protein-complex assay; method in brief: as §1
WI-38 [5] = assay: Induction of apoptosis in human WI38 cells assessed as caspase 3/7 activity at 2.5 uM after 24 hrs […]; assay type: functional, cell-based
Method in brief: (§2)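 Caspase-3/7 luminescent assay: 10 000 cells seeded per well, treated 24 h; detection reagent added directly at equal volume to medium, read after further 30 min at room temperature.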

A549 = assay: Antiproliferative activity against human A549 cells after 72 hrs by MTT assay; assay type: functional, cell-based; conditions: A549, 72 h
Method in brief: (§3)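 MTT (thiazolyl blue tetrazolium) colorimetric viability read-out after 72 h continuous exposure of cultured cells to test compound.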

HeLa = assay: Antiproliferative activity against human HeLa cells after 72 hrs by MTT assay; assay type: functional, cell-based; method in brief: as §3
HT-29 = assay: Antiproliferative activity against human HT-29 cells after 72 hrs by MTT assay; assay type: functional, cell-based; conditions: HT-29, 72 h; method in brief: as §3
MCF7 = assay: Antiproliferative activity against human MCF7 cells after 72 hrs by MTT assay; assay type: functional, cell-based; conditions: MCF7, 72 h; method in brief: as §3
SAOS-2 = assay: Antiproliferative activity against human Saos2 cells after 72 hrs by MTT assay; assay type: functional, cell-based; conditions: SAOS-2, 72 h; method in brief: as §3
[6] = biological target: T1, Cyclin-dependent kinase (Homo sapiens) (UniProt P06493+P11802+P24941+Q00535+Q00534+P50613+Q00526+Q00536+Q07002+P49336+Q00537+P21127+Q96Q40+Q9BWU1+O94921+P50750+Q15131+Q14004+Q8IZL9+Q9NYV4); assay: Inhibition of CDK in human A2780 cells assessed as reduction of RNAP2 phosphorylation at Ser2 site at 5 uM after 6 hrs by Western bloting; assay type: cell-based
Method in brief: (§4)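 Total cell lysate protein (10 µg) resolved on reducing 4-12% gradient SDS-PAGE after 6 h treatment at 5 µM; probed for RNAP-II phospho-Ser2 and phospho-Ser5 CTD alongside total RNAP-II.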

[7] = biological target: T1, Cyclin-dependent kinase (Homo sapiens); assay: Inhibition of CDK in human A2780 cells assessed as reduction of RNAP2 phosphorylation at Ser5 site at 5 uM after 6 hrs by Western bloting; assay type: cell-based; method in brief: as §4
[8] = biological target: T1, Cyclin-dependent kinase (Homo sapiens); assay: Inhibition of CDK in human A2780 cells assessed as reduction of pRb levels at 5 uM after 6 hrs by Western bloting; assay type: cell-based
[9] = biological target: T1, Cyclin-dependent kinase (Homo sapiens); assay: Inhibition of CDK in human A2780 cells assessed as increase in p53 levels at 5 uM after 6 hrs by Western bloting; assay type: cell-based
A2780 [10] = assay: Induction of apoptosis in human A2780 cells assessed as caspase 3/7 activity at 2.5 uM after 24 hrs […]; assay type: functional, cell-based; method in brief: as §2
A2780 [11] = assay: Induction of apoptosis in human A2780 cells assessed as TUNEL-positive cells at 5 uM after 24 hrs by TUNEL assay-based flow cytometric analysis; assay type: functional
Method in brief: (§5)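 Cells exposed 24 h to 5 µM compound or assay diluent alone; TUNEL labelling with flow cytometry, 10 000 cells collected; apoptotic (TUNEL-positive) fraction gated against DNA-content cell cycle stage.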

WI-38 [12] = assay: Induction of apoptosis in human WI38 cells assessed as TUNEL-positive cells at 5 uM after 24 hrs by TUNEL assay-based flow cytometric analysis; assay type: functional; method in brief: as §5

Chain of Cyclin-dependent kinase 4/cyclin D1 (P11802 whole entry): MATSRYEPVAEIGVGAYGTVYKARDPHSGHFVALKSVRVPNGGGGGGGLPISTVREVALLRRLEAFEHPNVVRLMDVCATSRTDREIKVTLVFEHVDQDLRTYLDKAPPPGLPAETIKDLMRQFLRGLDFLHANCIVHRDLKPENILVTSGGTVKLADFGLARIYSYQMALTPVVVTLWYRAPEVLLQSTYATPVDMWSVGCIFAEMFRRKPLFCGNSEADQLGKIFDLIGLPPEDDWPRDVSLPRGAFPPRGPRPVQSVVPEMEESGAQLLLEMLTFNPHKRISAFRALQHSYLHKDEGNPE
Chain of Cyclin-dependent kinase 4/cyclin D1 (P24385 whole entry, further chain): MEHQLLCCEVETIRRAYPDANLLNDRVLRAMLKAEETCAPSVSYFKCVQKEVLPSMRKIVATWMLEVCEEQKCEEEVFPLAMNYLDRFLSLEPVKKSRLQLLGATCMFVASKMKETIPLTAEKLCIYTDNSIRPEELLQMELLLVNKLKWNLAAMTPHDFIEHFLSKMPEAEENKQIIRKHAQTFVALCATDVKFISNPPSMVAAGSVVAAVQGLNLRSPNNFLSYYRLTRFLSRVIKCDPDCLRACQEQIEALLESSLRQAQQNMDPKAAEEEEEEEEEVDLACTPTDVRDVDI
Chain of Cyclin-dependent kinase 7/ cyclin H (P51946 whole entry): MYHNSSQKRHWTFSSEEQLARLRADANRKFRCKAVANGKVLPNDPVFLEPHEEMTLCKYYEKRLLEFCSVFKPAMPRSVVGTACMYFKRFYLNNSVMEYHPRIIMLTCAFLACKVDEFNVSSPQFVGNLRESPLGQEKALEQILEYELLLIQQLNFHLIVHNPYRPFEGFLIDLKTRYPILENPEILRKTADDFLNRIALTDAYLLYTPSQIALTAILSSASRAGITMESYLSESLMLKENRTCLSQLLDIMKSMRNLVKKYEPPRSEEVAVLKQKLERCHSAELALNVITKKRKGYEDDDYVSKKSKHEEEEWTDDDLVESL
Chain of Cyclin-dependent kinase 7/ cyclin H (P50613 whole entry): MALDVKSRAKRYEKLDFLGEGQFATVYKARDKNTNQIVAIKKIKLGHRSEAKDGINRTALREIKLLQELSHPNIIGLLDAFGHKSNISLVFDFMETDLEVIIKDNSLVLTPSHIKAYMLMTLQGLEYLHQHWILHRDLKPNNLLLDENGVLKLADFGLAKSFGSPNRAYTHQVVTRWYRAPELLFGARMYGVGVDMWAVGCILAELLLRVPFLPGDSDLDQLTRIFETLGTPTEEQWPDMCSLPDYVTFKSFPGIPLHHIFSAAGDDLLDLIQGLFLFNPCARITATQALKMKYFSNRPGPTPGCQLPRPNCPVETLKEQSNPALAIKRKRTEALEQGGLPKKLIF
Chain of Cyclin-dependent kinase 1/cyclin B1 (P06493 whole entry): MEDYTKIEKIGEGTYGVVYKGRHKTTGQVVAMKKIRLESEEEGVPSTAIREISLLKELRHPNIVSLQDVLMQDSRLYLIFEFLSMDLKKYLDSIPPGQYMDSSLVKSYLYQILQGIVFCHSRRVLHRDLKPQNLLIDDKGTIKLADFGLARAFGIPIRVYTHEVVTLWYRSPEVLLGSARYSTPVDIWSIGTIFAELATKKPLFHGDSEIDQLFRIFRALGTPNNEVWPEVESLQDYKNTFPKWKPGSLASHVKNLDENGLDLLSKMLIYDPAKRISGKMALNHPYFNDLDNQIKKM
Chain of Cyclin-dependent kinase 1/cyclin B1 (P14635 whole entry, further chain): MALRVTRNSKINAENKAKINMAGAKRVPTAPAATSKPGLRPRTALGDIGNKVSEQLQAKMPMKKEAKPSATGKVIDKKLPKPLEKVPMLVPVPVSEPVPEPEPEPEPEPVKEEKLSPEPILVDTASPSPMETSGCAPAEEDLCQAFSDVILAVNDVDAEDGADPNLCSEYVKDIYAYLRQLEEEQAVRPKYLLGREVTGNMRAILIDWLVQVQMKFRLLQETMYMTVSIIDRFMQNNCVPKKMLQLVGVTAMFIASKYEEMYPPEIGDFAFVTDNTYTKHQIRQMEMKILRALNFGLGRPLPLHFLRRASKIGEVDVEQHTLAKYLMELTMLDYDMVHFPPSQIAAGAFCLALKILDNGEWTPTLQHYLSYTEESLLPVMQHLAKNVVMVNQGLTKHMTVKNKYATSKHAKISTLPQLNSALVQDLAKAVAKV
Chain of CDK9/cyclin T1 (O60563 whole entry): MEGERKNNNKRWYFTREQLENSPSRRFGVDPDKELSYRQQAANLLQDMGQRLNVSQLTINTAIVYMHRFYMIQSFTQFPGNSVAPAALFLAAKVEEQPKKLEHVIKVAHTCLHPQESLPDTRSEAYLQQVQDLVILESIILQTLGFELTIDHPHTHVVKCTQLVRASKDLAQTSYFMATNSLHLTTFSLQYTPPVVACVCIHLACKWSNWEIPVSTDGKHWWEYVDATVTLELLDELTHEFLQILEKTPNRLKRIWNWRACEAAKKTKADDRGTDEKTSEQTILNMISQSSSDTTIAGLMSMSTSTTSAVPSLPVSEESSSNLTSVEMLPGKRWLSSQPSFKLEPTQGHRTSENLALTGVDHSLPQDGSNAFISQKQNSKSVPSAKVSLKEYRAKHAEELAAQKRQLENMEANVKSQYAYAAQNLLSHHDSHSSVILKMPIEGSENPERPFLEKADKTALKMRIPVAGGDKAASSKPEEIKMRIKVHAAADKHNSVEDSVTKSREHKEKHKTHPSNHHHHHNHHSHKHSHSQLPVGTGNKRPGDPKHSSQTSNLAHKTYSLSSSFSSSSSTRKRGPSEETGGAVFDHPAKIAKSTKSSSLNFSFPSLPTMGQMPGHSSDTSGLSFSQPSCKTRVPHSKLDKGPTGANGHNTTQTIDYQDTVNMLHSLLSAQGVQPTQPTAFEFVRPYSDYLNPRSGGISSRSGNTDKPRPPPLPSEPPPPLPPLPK
Chain of CDK9/cyclin T1 (P50750 whole entry): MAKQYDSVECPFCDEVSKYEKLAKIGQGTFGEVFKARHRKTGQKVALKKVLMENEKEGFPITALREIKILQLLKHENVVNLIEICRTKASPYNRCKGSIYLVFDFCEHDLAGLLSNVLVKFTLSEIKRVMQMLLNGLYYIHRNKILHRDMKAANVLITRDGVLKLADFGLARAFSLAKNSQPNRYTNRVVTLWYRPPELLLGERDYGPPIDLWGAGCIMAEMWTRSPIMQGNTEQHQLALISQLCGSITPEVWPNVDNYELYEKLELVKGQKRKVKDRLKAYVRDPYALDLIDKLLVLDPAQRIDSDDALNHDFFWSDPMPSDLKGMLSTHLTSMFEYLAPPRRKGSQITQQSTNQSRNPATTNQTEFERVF

SMILES	Ki [1]	Ki [2]	Ki [3]	Ki [4]	Ki (CDK9/cyclin T1)	also measured
Cc1nc2ccc3cnc(Nc4ccccc4)nc3c2s1	1700 nM	24 nM	2700 nM	> 10000 nM	> 10000 nM	
Cc1nc2ccc3cnc(N(C)c4cccc([N+](=O)[O-])c4)nc3c2s1	7500 nM	1600 nM	> 10000 nM	> 10000 nM	> 10000 nM	
Cc1nc2c(s1)-c1nc(Nc3ccc(N4CCOCC4)cc3)ncc1CC2	15000 nM	200 nM	> 10000 nM	1000 nM	640 nM	
Cc1nc2c(s1)-c1nc(Nc3ccccc3)ncc1CC2	750 nM	1 nM	900 nM	2200 nM	260 nM	
Cc1nc2c(s1)-c1nc(Nc3ccc(C(F)(F)F)cc3)ncc1CC2	960 nM	160 nM	4900 nM	> 10000 nM	1900 nM	
Cc1nc2c(s1)-c1nc(N(C)c3cccc([N+](=O)[O-])c3)ncc1CC2	2700 nM	590 nM	> 10000 nM	1800 nM	12000 nM	
Cc1nc2c(s1)-c1nc(N)ncc1CC2	> 10000 nM	> 10000 nM	> 10000 nM	> 10000 nM	> 10000 nM	
Cc1nc2c(s1)-c1nc(Nc3ccc(N(C)C)cc3)ncc1CC2	2500 nM	10 nM	37 nM	60 nM	640 nM	

The next molecules have a lower Ki [1] than those just listed; values first:

Ki [1]	Ki [2]	Ki [3]	Ki [4]	Ki (CDK9/cyclin T1)	SMILES	also measured
360 nM	11 nM	580 nM	53 nM	32 nM	Cc1nc2c(s1)-c1nc(Nc3cccc(O)c3)ncc1CC2	
320 nM	23 nM	2000 nM	790 nM	2 nM	Cc1nc2c(s1)-c1nc(Nc3cccc([N+](=O)[O-])c3)ncc1CC2	Activity (WI-38 [5]): inactive; IC50 (A549): 690 nM; IC50 (HeLa): 1100 nM; IC50 (HT-29): 1400 nM; IC50 (MCF7): 1700 nM; IC50 (SAOS-2): 1200 nM; Activity [6]: Active; Activity [7]: Active; Activity [8]: Active; Activity [9]: Active; Activity (A2780 [10]): Active; Activity (A2780 [11]): 20%; Activity (WI-38 [12]): 0.7%
630 nM	88 nM	330 nM	1200 nM	110 nM	Nc1nc2c(s1)-c1nc(Nc3ccccc3)ncc1CC2	
98 nM	31 nM	470 nM	500 nM	160 nM	CN(C)c1ccc(Nc2ncc3c(n2)-c2sc(N)nc2CC3)cc1	
78 nM	49 nM	120 nM	1100 nM	1000 nM	COc1ccc(Nc2ncc3c(n2)-c2sc(C)nc2CC3)cn1	
310 nM	130 nM	> 10000 nM	4800 nM	140 nM	Cc1nc2c(s1)-c1nc(Nc3ccc([N+](=O)[O-])cc3)ncc1CC2	
18 nM	1 nM	130 nM	140 nM	3 nM	Nc1nc2c(s1)-c1nc(Nc3cccc([N+](=O)[O-])c3)ncc1CC2	
200 nM	1 nM	540 nM	300 nM	490 nM	Cc1nc2c(s1)-c1nc(Nc3ccc(O)cc3)ncc1CC2	
19 nM	25 nM	40 nM	1400 nM	1200 nM	Cc1nc2c(s1)-c1nc(Nc3ccc(Cl)nc3)ncc1CC2	
700 nM	920 nM	2400 nM	6300 nM	670 nM	COC(=O)c1ccc(Nc2ncc3c(n2)-c2sc(C)nc2CC3)cc1	
